Assay outcomes: PubChem BioAssay, several laboratories
Shown are actives, neighbours in structure and some others; about 1.4% of the full set was active somewhere.
Mot1-301 SUMO = blocks SUMOylation pathway, rescuing yeast Mot1-301 growth; actives 1% (n = 320,000); growth rescue, % at 18.8 µM; S. cerevisiae Mot1-301 growth rescue, ATP luminescence, 38.5C; percent above DMSO median, 100 means doubled; AID 2716;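 active means every valid replicate shows activation above 250% relative to neutral control wells; inactive means the rest, any valid replicate at or below 250%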;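 further: OY570 slx delta 5 strain wells were the positive control but not used for scaling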
T cell HTS = T cell immune modulation candidate; 2C CD8+ T cell-vesicle binding, flow cytometry; active compounds read low; response (vesicle binding), % at 7 µM; actives 0.068% (n = 330,000); AID 2052;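 active means response, share of CD8 T cells binding vesicles, and their 90th percentile fluorescence all below set limits, cut at about 80% in these data, passing the limit was not always enough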;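 further: values below 100% mean blocked vesicle binding to the CD8+ T cells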
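Assay system – 2C mouse CD8+ T cells · Also added – QL9-loaded Drosophila micro-vesicles · Timing – Cell–vesicle co-incubation 1.5 h at 37 °C, staining 20 min on ice · Signal – flow cytometry of vesicle-bound cells · Measure – percent CD8+ FL2 mean versus row control · Controls – Peptide-free naked vesicles (low) and QL9 vesicles with 0.7% DMSO vehicle (high)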
HIF activator = HIF pathway transcriptional activation. U2OS HRE-luciferase reporter, luminescence; normalized: DMSO 0%, desferrioxamine 100%. activation, % at 7.5 µM (by protocol). actives 0.32% (n = 300,000). AID 1910;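 active means mean activation of at least 10% of the iron chelator positive control signal, with at least half of replicates also reaching 10%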
GASC-1 inh = blocks human GASC-1 demethylase activity; Q9H3R0; GST-JMJD2C(1-420) H3K9me3 demethylation, DELFIA europium; inhibition, % at 2.35 µM; actives 0.069% (n = 330,000);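 active means more than half of a compound's replicate wells show inhibition beyond 50%, single wells judged on their own value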;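 further: signal counts dimethyl H3K9 product captured on neutravidin plate; 0% = median of DMSO wells and 100% = 0.3 times that DMSO median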
Target sequence (Q9H3R0 1-420 limits assumed): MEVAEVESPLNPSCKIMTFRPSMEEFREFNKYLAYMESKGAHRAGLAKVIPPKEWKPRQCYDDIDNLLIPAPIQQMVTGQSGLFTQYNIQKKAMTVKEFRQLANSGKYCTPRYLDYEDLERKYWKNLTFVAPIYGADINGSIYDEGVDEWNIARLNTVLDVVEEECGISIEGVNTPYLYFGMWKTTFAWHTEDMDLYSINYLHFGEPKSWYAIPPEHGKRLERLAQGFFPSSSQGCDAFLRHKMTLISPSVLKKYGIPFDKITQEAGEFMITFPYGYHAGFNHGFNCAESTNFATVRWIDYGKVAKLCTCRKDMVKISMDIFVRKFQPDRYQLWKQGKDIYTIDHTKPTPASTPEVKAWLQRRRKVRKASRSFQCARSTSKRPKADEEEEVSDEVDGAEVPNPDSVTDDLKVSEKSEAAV
Numbers without * were called inactive.

Results for CC(O)CNc1nc2ccccc2n1CC(=O)NC12CC3CC(CC(C3)C1)C2 (centres undefined) ?
Mot1-301 SUMO: -0.9; T cell HTS: 302.1; HIF activator: -0.5; GASC-1 inh: 51.4*

How did COc1cccc(/C=N/Nc2nc3ccccc3n3cnnc23)c1 do in these assays?
Mot1-301 SUMO: -7.8; T cell HTS: 157.1; HIF activator: 360.2*; GASC-1 inh: 5.9

What do the screens show for `Cc1cc(C)c2nc(NNC(=O)c3ccc(S(=O)(=O)N4CCc5ccccc5C4)cc3)sc2c1`?
Mot1-301 SUMO: -9.1; T cell HTS: 389.8; HIF activator: 21.7*; GASC-1 inh: 46.4

Results for CCOC(=O)C1=C(COC(=O)/C=C/c2ccc(O)c(OC)c2)NC(=O)NC1C (centres undefined) ?
Mot1-301 SUMO: -12.1; T cell HTS: 881.1; GASC-1 inh: 0.9

How did COC(=O)C1=C(C)N(CCc2cc(OC)c(OC)c(OC)c2)C(=O)N[C@H]1c1cccs1 do in these assays?
Mot1-301 SUMO: -5.4; T cell HTS: 487.5; HIF activator: -0.4; GASC-1 inh: 56.1*

How did O=C(/C=C/c1c(Cl)cccc1Cl)Nc1ccncc1 do in these assays?
Mot1-301 SUMO: -5.4; T cell HTS: 0.0*; HIF activator: 1.6; GASC-1 inh: -2.1

Results for Cc1ccc(NC(=O)C2C3CCC(O3)C2C(=O)O)cc1Cl (centres undefined) ?
Mot1-301 SUMO: 354.5*; T cell HTS: 426.4; HIF activator: -1.4; GASC-1 inh: 10.5

How did CCN(CC)c1ccc(/C=N/n2c(C)nc3ccccc3c2=O)cc1 do in these assays?
Mot1-301 SUMO: -5.5; T cell HTS: 313.2; HIF activator: 0.7; GASC-1 inh: 3.9

Results for COC(=O)Nc1ccc(S(=O)(=O)N(C)C)cc1 ?
Mot1-301 SUMO: 10.9; T cell HTS: 637.4; HIF activator: 29.4*; GASC-1 inh: 11.5

What do the screens show for `COc1ccc(C(NC(C)=O)c2ccc3cccnc3c2O)c(OC)c1` (centres undefined)?
Mot1-301 SUMO: 96.0; T cell HTS: 344.2; HIF activator: 64.6*; GASC-1 inh: -6.2

What do the screens show for `CC(=O)c1c(C)c(C)c2n1CCn1c(C)ccc1-2`?
Mot1-301 SUMO: 218.0; T cell HTS: 263.5; HIF activator: -1.1; GASC-1 inh: 6.0

How did C#CCOc1ccccc1C(N)=O do in these assays?
Mot1-301 SUMO: -28.7; T cell HTS: 627.6; HIF activator: -0.3; GASC-1 inh: -24.5

What do the screens show for `CCN(CC)c1ccc(NC(=O)c2ccccc2OCC(=O)OC)cc1`?
Mot1-301 SUMO: -1.0; T cell HTS: 156.1; HIF activator: 0.0; GASC-1 inh: -4.0

How did COc1ccc(Nc2nc(-c3cc4cccc(OC)c4oc3=O)cs2)cc1 do in these assays?
Mot1-301 SUMO: -2.9; T cell HTS: 288.6; HIF activator: 0.7; GASC-1 inh: -4.3

What do the screens show for `O=C(NCc1ccc(F)cc1)c1cccnc1C(=O)O`?
Mot1-301 SUMO: -5.1; T cell HTS: 234.1; HIF activator: 0.2; GASC-1 inh: 55.4

Results for CNC[C@@H]1Oc2c(NC(=O)Nc3ccc(F)cc3)cccc2C(=O)N([C@H](C)CO)C[C@@H]1C ?
Mot1-301 SUMO: -7.0; T cell HTS: 334.0; GASC-1 inh: -25.2

Results for Cc1cc(C)c(S(=O)(=O)N2CCCCC2CCNC(=O)C(=O)NCc2ccccn2)c(C)c1 (centres undefined) ?
Mot1-301 SUMO: -1.1; T cell HTS: 143.7; HIF activator: -0.3; GASC-1 inh: 2.8

Results for C[C@H](CO)N1C[C@H](C)[C@@H](CN(C)C(=O)Nc2ccc3c(c2)OCO3)Oc2ccc(NC(=O)Cn3cnnn3)cc2C1=O ?
Mot1-301 SUMO: -7.6; T cell HTS: 182.3; GASC-1 inh: 68.4*

Results for COc1cc(/C=N/NC(=O)c2ccc(NS(=O)(=O)c3cccs3)cc2)cc(OC)c1O ?
Mot1-301 SUMO: -5.8; T cell HTS: 80.0*; GASC-1 inh: 0.2

What do the screens show for `C=CCn1c(CCc2cc(C(C)(C)C)c(O)c(C(C)(C)C)c2)n[nH]c1=S`?
Mot1-301 SUMO: 24.5; T cell HTS: 170.8; HIF activator: 0.0; GASC-1 inh: -10.6

How did O=C(CN1CCCCC1)Nc1cc(Cl)ccc1Oc1ccccc1 do in these assays?
Mot1-301 SUMO: 112.5; T cell HTS: 267.2; HIF activator: 0.7; GASC-1 inh: -3.4

What do the screens show for `O=C(N/N=C/c1cc([N+](=O)[O-])ccc1Cl)c1cc(-c2ccccc2)nc2ccccc12`?
Mot1-301 SUMO: 114.8; T cell HTS: 232.7; HIF activator: 0.4; GASC-1 inh: inconclusive

What do the screens show for `Cc1cc(NC(=O)Nc2ccc(OCc3ccccc3)cc2)n(C)n1`?
Mot1-301 SUMO: -1.2; T cell HTS: 332.5; HIF activator: 0.8; GASC-1 inh: -6.0

Results for c1ccc2c(Nc3nncs3)c3ccccc3nc2c1 ?
Mot1-301 SUMO: 313.9*; T cell HTS: 719.6; HIF activator: 0.1; GASC-1 inh: -5.9

Results for O=[N+]([O-])c1cccnc1N/N=C/c1ccccc1O ?
Mot1-301 SUMO: -12.7; T cell HTS: 132.3; HIF activator: 20.7*; GASC-1 inh: 5.9

Results for CCOC(=O)C1=C(C)N(C)C(=O)NC1c1c(C)nn(-c2ccc(C)cc2)c1Cl (centres undefined) ?
Mot1-301 SUMO: 8.5; T cell HTS: 149.1; HIF activator: 0.2; GASC-1 inh: 6.5

What do the screens show for `O=[N+]([O-])c1cc(/C=N/O)ccc1Oc1ccccc1Cl`?
Mot1-301 SUMO: 265.8*; T cell HTS: 85.2; HIF activator: 0.6; GASC-1 inh: 4.9

What do the screens show for `CCCC(=O)NC(c1ccc(Cl)cc1Cl)c1ccc2cccnc2c1O` (centres undefined)?
Mot1-301 SUMO: 7.6; T cell HTS: 318.1; HIF activator: 74.2*; GASC-1 inh: -13.1

How did O=C(N/N=C\c1c(O)ccc2ccccc12)c1ccc(S(=O)(=O)N2CCCCC2)cc1 do in these assays?
Mot1-301 SUMO: 2.8; T cell HTS: 102.9; HIF activator: 22.6*; GASC-1 inh: 2.2

How did CCOC(=O)Cc1csc(NC(=O)c2c(O)c3c(n(CC(C)C)c2=O)CCCC3)n1 do in these assays?
Mot1-301 SUMO: -9.6; T cell HTS: 227.6; HIF activator: 0.0; GASC-1 inh: -15.7

Results for CNc1snc(C)c1C(=O)OCC(=O)NCc1ccccc1OC ?
Mot1-301 SUMO: -7.3; T cell HTS: 555.1; GASC-1 inh: 2.3

How did Cc1ccc(C(C)C)c(OCc2ccc(C(=O)N/N=C/c3cccc(O)c3O)cc2)c1 do in these assays?
Mot1-301 SUMO: 2.1; T cell HTS: 437.5; HIF activator: 70.0*; GASC-1 inh: 10.7

What do the screens show for `O=C(NCc1ccco1)c1cc(-c2ccccc2)on1`?
Mot1-301 SUMO: -9.4; T cell HTS: 504.2; HIF activator: 12.0*; GASC-1 inh: -3.0

How did CC(C)(C)c1ccccc1NC(=O)NC1CCN(Cc2c(F)cccc2Cl)CC1 do in these assays?
Mot1-301 SUMO: 19.7; T cell HTS: 672.0; HIF activator: -0.5; GASC-1 inh: 2.8

How did O=c1[nH]c(-c2ccc(F)cc2)nc2c1sc(=S)n2-c1ccccc1 do in these assays?
Mot1-301 SUMO: 966.4*; T cell HTS: 477.1; HIF activator: 0.0; GASC-1 inh: -5.4
